Bioassay records deposited in PubChem by several laboratories.
This is a sample that favours compounds with a hit; in the whole collection about 2% have one here.
Rpn11 block – blocks the human proteasome subunit Rpn11. O00487. actives 0.59% (n = 360,000). human 26S proteasome, Ub4-pepOG fluorescence polarization; 20S core pre-blocked with epoxomicin. inhibition, % at 20 µM;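 active = inhibition at 20 µM, scaled to each plate's controls, above about 33%, limit read from the data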
Target sequence (O00487 whole entry, looked up): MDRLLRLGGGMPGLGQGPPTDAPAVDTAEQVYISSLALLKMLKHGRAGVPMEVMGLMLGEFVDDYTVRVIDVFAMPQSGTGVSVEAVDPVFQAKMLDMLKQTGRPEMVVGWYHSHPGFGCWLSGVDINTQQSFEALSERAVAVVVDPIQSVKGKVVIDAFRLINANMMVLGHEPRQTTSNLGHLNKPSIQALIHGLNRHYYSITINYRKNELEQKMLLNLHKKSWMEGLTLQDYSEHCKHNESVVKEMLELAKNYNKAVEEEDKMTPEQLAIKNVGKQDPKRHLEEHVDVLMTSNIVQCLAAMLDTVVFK
ATG4B inhibitor – blocks human ATG4B protease cleavage of LC3 substrate | ATG4B cleavage of LC3-PLA2, NBD-HPC fluorescence, 1 h | inhibition, % at 8.33 µM | actives 0.51% (n = 340,000); in the data active = inhibition above about 40%
SENP1 inh – inhibitors of human SENP1 SUMO protease catalytic domain; AID 624204; recombinant SENP1 catalytic domain, CyPet-SUMO1-YPet FRET cleavage; inhibition, % at 10 µM; actives 0.21% (n = 360,000);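 active = inhibition at least 30% at 10 µM, raw YFP signal under a set limit, fluorescence ratio 0.5 to 1.5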;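 also: 0% = enzyme with DMSO and 100% = no enzyme wells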
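Assay system: hSENP1 catalytic domain, recombinant. Amount: SENP1 enzyme, 20 pM final. Schedule: 50 min reaction, RT, dark. Technique: FRET, CFP and YFP emission. Control set: no-enzyme wells low, DMSO-plus-enzyme wells high control.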
TPT1 inh – C. albicans TPT1 enzyme inhibition | recombinant caTPT1, FP RNA substrate dephosphorylation | inhibition, % at 5 µM | actives 0.81% (n = 300,000) | AID 1962;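 active = inhibition above the mean of all tested compounds plus 3 SD, set per screening campaign, cut at about 24% in these data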;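 also: plate controls were DMSO alone for no effect and ferristatin control at 100 nM for full effect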
HNF4A DNA FP – change in binding of human HNF4 alpha to DNA; actives 0.3% (n = 360,000); activity change, % at 10 µM; HNF4a-FITC DNA binding, fluorescence polarization, 1 h; in the data active = activity change above about 30%, passing the limit was not always enough
CSN inh – CSN deneddylation inhibition. actives 0.38% (n = 360,000). inhibition, % at 12.5 µM. Purified CSN, SCF-Nedd8-OG deneddylation, fluorescence polarization. AID 651999. Q92905;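 active = pattern-corrected inhibition above about 35%, with an unprinted fluorescence ratio check between 0.5 and 1.5, limit read from the data, passing the limit was not always enough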;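 also: 0% = enzyme with substrate and 100% = substrate without enzyme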
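Material: purified human Csn5 enzyme expressed in HEK293T cells / Medium: Tris buffer pH 7.5, NaCl, DTT, Tween-20, trehalose, ovalbumin / Compound dosing: 12.5 µM single point / Schedule: 90 min incubation of compound, enzyme and substrate at room temperature / Signal: fluorescence polarization of the substrate / Control set: no-enzyme wells high, enzyme-with-substrate wells low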
ATG4B conf – ATG4B (human) inhibition, single-dose confirmed | shares compounds with ATG4B inhibitor | ATG4B protease fluorescent substrate cleavage assay | inhibition, % at 8.33 µM | actives 92% (n = 320) | AID 504757; in the data active = inhibition above about 39%
PLA2 counter – counter-screen for ATG4B inhibitors: human phospholipase A2. actives 66% (n = 1,600). inhibition, % at 8.33 µM. shares compounds with ATG4B inhibitor. purified PLA2, NBD-C6-HPC fluorescence, 45 min; in the data active = inhibition above about 50%
Target sequence (P04054 whole entry, looked up): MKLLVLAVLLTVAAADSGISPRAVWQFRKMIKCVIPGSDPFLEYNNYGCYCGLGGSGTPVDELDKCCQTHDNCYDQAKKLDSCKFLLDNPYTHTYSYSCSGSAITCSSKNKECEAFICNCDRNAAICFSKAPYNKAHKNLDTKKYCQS
* hit, by the source's call.

`O=C(Cc1cccc(NC(=O)C2CCN(S(=O)(=O)c3cccc([N+](=O)[O-])c3)CC2)c1)Nc1cccc(C(=O)N2CCOCC2)c1` gave Rpn11 block 4, ATG4B inhibitor -12, SENP1 inh 3, HNF4A DNA FP -4 and CSN inh -5.
CCOC(=O)c1sc(NC(=O)CSc2nc3cccnc3n2C)nc1C was read as Rpn11 block 1, ATG4B inhibitor -6, SENP1 inh 0, TPT1 inh -2, HNF4A DNA FP -1 and CSN inh 6.
`Cn1nnnc1SCSc1nnnn1C` gave Rpn11 block 0, ATG4B inhibitor 6, SENP1 inh 1, TPT1 inh -3, HNF4A DNA FP -1 and CSN inh -1.
For CNC(=S)Nc1ccc(C(N)=O)cc1 the results were Rpn11 block -1, ATG4B inhibitor -10, SENP1 inh 0, TPT1 inh -2, HNF4A DNA FP -2 and CSN inh 3.
Screening CNS(=O)(=O)c1cccc(C(=O)OCC(=O)c2ccc(S(=O)(=O)N3CCCCC3)cc2)c1 returned Rpn11 block 2, ATG4B inhibitor -11, SENP1 inh 4, TPT1 inh 1, HNF4A DNA FP -1 and CSN inh -2.
`CN(C)CCCN(C(=O)/C=C/c1cccs1)c1nc2ccc(F)cc2s1` gave Rpn11 block 7, ATG4B inhibitor -2, SENP1 inh 2, TPT1 inh 1, HNF4A DNA FP 5 and CSN inh 11.
`COc1ccc(-n2nnnc2SCC(=O)c2cccc(OC)c2)cc1` gave Rpn11 block -3, ATG4B inhibitor -1, SENP1 inh 1, TPT1 inh 1, HNF4A DNA FP -2 and CSN inh 5.
`C[C@@]12CCC=C[C@H]1[C@H](c1ccccc1Br)N(Cc1ccccc1)C2=O` gave Rpn11 block 4, ATG4B inhibitor 48*, SENP1 inh 0, HNF4A DNA FP -4, CSN inh -5 and PLA2 counter 79*.
`Cc1sc2nc(C(C)C)nc(SCC(=O)NCc3ccco3)c2c1C` gave Rpn11 block -1, ATG4B inhibitor 42*, SENP1 inh 2, TPT1 inh -3, HNF4A DNA FP 5, CSN inh 3, ATG4B conf 50* and PLA2 counter 47.
For COc1cc(CN2CC(=O)N(c3ccccc3Cl)C2=S)cc(OC)c1OC the results were Rpn11 block -8, ATG4B inhibitor -5, SENP1 inh -2, TPT1 inh 1, HNF4A DNA FP -1 and CSN inh 2.
c1ccc(CNc2c(C3CCNCC3)nc3scc(-c4ccccc4)n23)cc1 was read as Rpn11 block 1, SENP1 inh 1, HNF4A DNA FP 3 and CSN inh 9.
CCOC(=O)c1c(C)nc2sc(C(N)=O)c(N)c2c1-c1ccccc1 was read as Rpn11 block 6, ATG4B inhibitor 54*, SENP1 inh 8, TPT1 inh 6, HNF4A DNA FP 0, CSN inh 0 and PLA2 counter 61*.
Cc1ccc(C(=O)O)cc1N=Cc1cc(Br)cc(Br)c1O was read as Rpn11 block 10, ATG4B inhibitor 44*, SENP1 inh -23, TPT1 inh -3, HNF4A DNA FP 2, CSN inh -8, ATG4B conf 59* and PLA2 counter 21.
Screening COc1ccc(Br)cc1/C=C(\C(=O)O)c1ccc(S(=O)(=O)N2CCCCC2)s1 returned Rpn11 block 1, ATG4B inhibitor 84*, SENP1 inh -2, HNF4A DNA FP -3, CSN inh 2 and PLA2 counter 87*.
O=C(Nc1ccccc1N1CCN(c2ccccc2)CC1)c1ccccc1 was read as Rpn11 block -4, ATG4B inhibitor 44*, SENP1 inh 1, TPT1 inh 2, HNF4A DNA FP 1, CSN inh -2, ATG4B conf 62* and PLA2 counter 43.
Screening O=C(Nc1cccc(C(F)(F)F)c1)c1ccc2nc(-c3ccco3)c(-c3ccco3)nc2c1 returned Rpn11 block -1, ATG4B inhibitor 47*, SENP1 inh -19, TPT1 inh 8, HNF4A DNA FP -7, CSN inh 20 and PLA2 counter 9.
Cc1ccc(C(=O)Oc2cccc(NC(=O)c3ccccc3)c2)cc1C was read as Rpn11 block 1, ATG4B inhibitor 49*, SENP1 inh 0, TPT1 inh 2, HNF4A DNA FP 0, CSN inh -1 and PLA2 counter 59*.
For Nc1c(C(=O)Nc2ccc3c(c2)OCCO3)nnn1Cc1cccc(Br)c1 the results were Rpn11 block -8, ATG4B inhibitor 41*, SENP1 inh 1, TPT1 inh -3, HNF4A DNA FP -3, CSN inh -1 and PLA2 counter 48.
For Fc1ccc(CNC(=S)NCc2ccccc2)cc1 the results were Rpn11 block 0, ATG4B inhibitor 43*, SENP1 inh 0, TPT1 inh 1, HNF4A DNA FP 0, CSN inh -2, ATG4B conf 71* and PLA2 counter 22.
Screening CCOC(=O)c1cn(Cc2c(C)c(C)c(C)c(C)c2C)nn1 returned Rpn11 block -9, ATG4B inhibitor 61*, SENP1 inh 3, TPT1 inh -2, HNF4A DNA FP 0, CSN inh 6 and PLA2 counter 59*.
Screening Cc1ccc(-c2nnc(SCc3ccccc3F)o2)cc1 returned Rpn11 block -6, ATG4B inhibitor 48*, SENP1 inh 2, TPT1 inh 1, HNF4A DNA FP -3, CSN inh -4, ATG4B conf 69* and PLA2 counter 38.
For CCOC(=O)C1=C(O)/C(=C/c2ccccn2)SC1=Nc1ccc(Cl)cc1 the results were Rpn11 block 0, ATG4B inhibitor -15, SENP1 inh -12, TPT1 inh 1, HNF4A DNA FP 0 and CSN inh -3.
CC(C)N(Cc1ccccc1)S(=O)(=O)c1ccc(Cl)nc1 was read as Rpn11 block -5, ATG4B inhibitor 2, SENP1 inh 0, TPT1 inh 4, HNF4A DNA FP 1 and CSN inh 3.
`CC(=O)Nc1ccc(NC(=O)C(C)OC(=O)CCSc2ccccc2Cl)cc1` (stereo not given) gave Rpn11 block 0, ATG4B inhibitor -5, SENP1 inh 3, HNF4A DNA FP 0 and CSN inh -3.
